Source: ChEMBL document CHEMBL4321878, “Stereoselective Activity of 1-Propargyl-4-styrylpiperidine-like Analogues That Can Discriminate between Monoamine Oxidase Isoforms A and B” (J Med Chem, 2020)
Each block holds one molecule with its values, some of them ahead of it. Activity calls are given as the source filed them. No cut-off for these calls is given here.

Assays:
[1] = Photoisomerization of the compound in D2O incubated for 7 days under sunlight by NMR analysis
[2] = Thermodynamic solubility of the compound in pH 7.4 phosphate buffered saline assessed per […] at 7 to 9 mg incubated for 24 hrs under shaking condition by HPLC analysis; assay type: physicochemical; conditions: in vitro, pH 7.4, 24 h
[3] = Toxicity in Swiss mouse assessed as change in behavior at 0.3 mg/kg, ip administered once daily for 10 days measured during compound dosing; assay type: organism-based; conditions: in vivo, 240 h
Mus musculus [4] = assay: Ex vivo inhibition of MAOA in Swiss mouse brain homogenates assessed as residual activity at 60 mg/kg, ip measured after 30 mins using 5-HT as substrate by amplex red reagent-based horseradish peroxidase-coupled fluorescence assay relative to control; assay type: functional
Summary of the method: (§1)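 Male Swiss mice (n = 3 per group) received 60 mg/kg ip in 0.9% saline, or saline alone, 30 min before brain homogenate preparation. […] Residual activity reported as mean ± SD, n = 1 in triplicate.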

[5] = Apparent permeability across absorptive direction in Sprague-Dawley rat ileum at 50 uM measured after 20 mins LC-MS/MS analysis; assay type: ADME, tissue-based
[6] = Cytotoxicity against human SH-SY5Y cells assessed as cell viability at 50 uM measured after 24 hrs by MTS assay relative to control; assay type: cell-based; conditions: read-out: Activity
Summary of the method: (§2)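 SH-SY5Y human neuroblastoma cells grown in Advanced DMEM with 10% FBS at 37 °C, 5% CO2, and switched to serum-depleted medium before treatment. Compounds (20 mM DMSO stocks) were applied at 5, 10 or 50 μM for 24 h. Viability read by MTS assay.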

Mus musculus [7] = assay: Ex vivo inhibition of MAOA/MAOB in Swiss mouse brain homogenates assessed as residual activity at 60 mg/kg, ip measured after 30 mins using p-tyramine as substrate by amplex red reagent-based horseradish peroxidase-coupled fluorescence assay relative to control; assay type: functional; summary of the method: as §1
Mus musculus [8] = assay: Ex vivo inhibition of MAOA in Swiss mouse brain homogenates assessed as residual activity at 0.3 mg/kg, ip measured after 30 mins using 5-HT as substrate by amplex red reagent-based horseradish peroxidase-coupled fluorescence assay relative to control; assay type: functional
Mus musculus [9] = assay: Ex vivo inhibition of MAOA in Swiss mouse brain homogenates assessed as residual activity at 30 mg/kg, po administered via gavage measured after 90 mins using 5-HT as substrate by amplex red reagent-based horseradish peroxidase-coupled fluorescence assay relative to control; assay type: functional
Mus musculus [10] = assay: Antianxiety activity in Swiss mouse at 0.3 mg/kg, ip […] and monitored for 5 mins by elevated plus maze test; assay type: functional, organism-based
SH-SY5Y [11] = assay: Cytotoxicity against human SH-SY5Y cells assessed as reduction in cell viability at 5 to 10 uM measured after 24 hrs by MTS assay; assay type: cell-based; summary of the method: as §2
[12] = Chemical stability of the compound in D2O measured incubated for >1 year at room temperature under dark condition by NMR analysis; assay type: physicochemical
Mus musculus [13] = assay: Effect on spontaneous locomotor activity in Swiss mouse assessed as change in number of light beam crossings at 3 mg/kg, ip measured after 30 mins and monitored for 5 mins; assay type: ADME, organism-based; conditions: in vivo
[14] = Apparent permeability across eliminatory direction in Sprague-Dawley rat ileum at 50 uM measured after 20 mins LC-MS/MS analysis; assay type: ADME, tissue-based
Mus musculus [15] = assay: Antidepressant-like activity in Swiss mouse assessed as reduction in immobility time at 1 to 30 mg/kg, ip administered as single dose for 30 mins prior to testing measured for last 4 mins of 6 mins test by tail suspension test; assay type: functional, organism-based
Mus musculus [16] = assay: Antidepressant-like activity in Swiss mouse assessed as reduction in immobility time at 0.3 mg/kg, ip administered once daily for 10 days measured for last 4 mins of 6 mins test at 30 mins post-last dose test by tail suspension test; assay type: functional, organism-based
Summary of the method: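 Male Swiss mice injected ip daily with 0.3 mg/kg in 0.9% saline for 10 days (n = 10; saline controls n = 8). Tail suspension test on day 10, 30 min after the injection. Immobility time reported as mean ± SEM and compared by unpaired t-test.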

Mus musculus [17] = assay: Effect on spontaneous locomotor activity in Swiss mouse assessed as change in number of light beam crossings at 0.3 mg/kg, ip administered […] and monitored for 5 mins; assay type: ADME, organism-based; conditions: in vivo
Mus musculus [18] = assay: Antianxiety activity in Swiss mouse assessed as increase in open arm entries at 3 mg/kg, ip measured after 30 mins and monitored for 5 mins by elevated plus maze test relative to control; assay type: functional
Mus musculus [19] = assay: Antianxiety activity in Swiss mouse assessed as increase in time spent in open arm entries at 3 mg/kg, ip measured after 30 mins and monitored for 5 mins by elevated plus maze test relative to control; assay type: functional
[20] = Toxicity in Swiss mouse assessed as change in body weight at 0.3 mg/kg, ip administered once daily for 10 days measured during compound dosing; assay type: organism-based; conditions: in vivo, 240 h
Mus musculus [21] = assay: (§3) Ex vivo inhibition of MAOA in Swiss mouse brain homogenates assessed as residual activity at 0.3 mg/kg, ip administered once daily for 10 days measured 30 mins post-last dose using 5-HT as substrate by amplex red reagent-based horseradish peroxidase-coupled fluorescence assay relative to control; assay type: functional
[22] = target: T1, Amine oxidase [flavin-containing] A (Mus musculus, UniProt Q64133); assay: Inhibition of MAOA in Swiss mouse brain homogenates assessed as residual activity at 50 uM using 5-HT as substrate preincubated for 10 mins followed by substrate addition by amplex red reagent-based horseradish peroxidase-coupled fluorescence assay relative to control; assay type: tissue-based; conditions: read-out: Activity
T1 sequence (Q64133 whole entry): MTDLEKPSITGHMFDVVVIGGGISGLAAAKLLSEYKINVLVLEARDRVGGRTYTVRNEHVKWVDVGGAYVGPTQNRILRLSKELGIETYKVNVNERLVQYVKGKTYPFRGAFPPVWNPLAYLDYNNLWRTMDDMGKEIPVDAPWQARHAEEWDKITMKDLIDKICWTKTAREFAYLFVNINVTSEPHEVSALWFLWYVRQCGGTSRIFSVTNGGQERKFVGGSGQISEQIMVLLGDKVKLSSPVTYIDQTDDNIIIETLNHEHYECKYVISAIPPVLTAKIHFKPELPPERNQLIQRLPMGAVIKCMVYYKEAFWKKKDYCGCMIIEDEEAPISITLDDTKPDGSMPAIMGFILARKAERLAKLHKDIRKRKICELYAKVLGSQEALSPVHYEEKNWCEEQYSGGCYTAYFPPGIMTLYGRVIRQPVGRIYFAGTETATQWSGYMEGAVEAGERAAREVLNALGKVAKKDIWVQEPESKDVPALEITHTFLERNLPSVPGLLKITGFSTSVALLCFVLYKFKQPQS

Mus musculus [23] = assay: Ex vivo inhibition of MAOA in ip dosed Swiss mouse brain homogenates measured after 30 mins using 5-HT as substrate by amplex red reagent-based horseradish peroxidase-coupled fluorescence assay; assay type: functional
SH-SY5Y [24] = assay: Neuroprotective activity against 6-OHDA-induced toxicity in human SH-SY5Y cells assessed as LDH release at 5 uM pretreated for 30 mins followed by 6-OHDA challenge and measured after 24 hrs by cytotox-onetm homogeneous membrane integrity assay (reference value: 135%); assay type: functional
[25] = Apparent permeability in Sprague-Dawley rat ileum at 50 uM measured after 20 mins LC-MS/MS analysis; assay type: ADME, tissue-based
SH-SY5Y [26] = assay: Neuroprotective activity against 6-OHDA-induced toxicity in human SH-SY5Y cells assessed as reduction in propidium iodide positive cells at 5 uM pretreated for 30 mins followed by 6-OHDA challenge and measured after 24 hrs by propidium iodide staining-based flow cytometric analysis relative to 6-OHDA; assay type: functional
Summary of the method: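 SH-SY5Y cells were grown in Advanced DMEM with 10% FBS at 37 °C, 5% CO2 to 80% confluence, then switched to serum-depleted medium. Compound (5 μM, from a 20 mM DMSO stock) was added 30 min before 6-OHDA (100 μM). After 24 h, PI staining was read by flow cytometry. Runs were n ≥ 2, each in duplicate, with one-way ANOVA and Bonferroni.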

Mus musculus [27] = assay: Effect on behavioral changes in Swiss mouse at 0.3 mg/kg, ip administered […] and monitored for 5 mins by hole-board test; assay type: ADME, organism-based; conditions: in vivo
Mus musculus [28] = assay: Effect on behavioral changes in Swiss mouse at >10 mg/kg, ip measured after 30 mins and monitored for 5 mins by hole-board test; assay type: ADME, organism-based; conditions: in vivo
Summary of the method: (§4)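 Male Swiss mice given single ip doses of ≥10 mg/kg in 0.9% saline, tested 30 min later in the hole-board test combined with spontaneous locomotor activity recording.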

Mus musculus [29] = assay: Ex vivo inhibition of MAOB in Swiss mouse brain homogenates assessed as residual activity at 0.3 mg/kg, ip measured after 30 mins using benzylamine as substrate by amplex red reagent-based horseradish peroxidase-coupled fluorescence assay relative to control; assay type: functional
Mus musculus [30] = assay: Ex vivo inhibition of MAOB in Swiss mouse brain homogenates assessed as residual activity at 30 mg/kg, po administered via gavage measured after 90 mins using benzylamine as substrate by amplex red reagent-based horseradish peroxidase-coupled fluorescence assay relative to control; assay type: functional
Mus musculus [31] = assay: as §3, with “MAOB” for “MAOA”, “benzylamine” for “5-HT”; assay type: functional
Mus musculus [32] = assay: Ex vivo inhibition of MAOB in Swiss mouse brain homogenates assessed as residual activity at 60 mg/kg, ip measured after 30 mins using benzylamine as substrate by amplex red reagent-based horseradish peroxidase-coupled fluorescence assay relative to control; assay type: functional; summary of the method: as §1
Mus musculus [33] = assay: Ex vivo inhibition of MAOB in ip dosed Swiss mouse brain homogenates measured after 30 mins using benzylamine as substrate by amplex red reagent-based horseradish peroxidase-coupled fluorescence assay; assay type: functional; conditions: 0.5 h
Mus musculus [34] = assay: Effect on spontaneous locomotor activity in Swiss mouse assessed as change in number of light beam crossings at >10 mg/kg, ip measured after 30 mins and monitored for 5 mins; assay type: ADME, organism-based; conditions: in vivo; summary of the method: as §4
[35] = target: T2, Amine oxidase [flavin-containing] B (Mus musculus, UniProt Q8BW75); assay: Inhibition of MAOB in Swiss mouse brain homogenates assessed as residual activity at 50 uM using benzylamine as substrate preincubated for 10 mins followed by substrate addition by amplex red reagent-based horseradish peroxidase-coupled fluorescence assay relative to control; assay type: tissue-based; conditions: read-out: Activity
T2 sequence (Q8BW75 whole entry): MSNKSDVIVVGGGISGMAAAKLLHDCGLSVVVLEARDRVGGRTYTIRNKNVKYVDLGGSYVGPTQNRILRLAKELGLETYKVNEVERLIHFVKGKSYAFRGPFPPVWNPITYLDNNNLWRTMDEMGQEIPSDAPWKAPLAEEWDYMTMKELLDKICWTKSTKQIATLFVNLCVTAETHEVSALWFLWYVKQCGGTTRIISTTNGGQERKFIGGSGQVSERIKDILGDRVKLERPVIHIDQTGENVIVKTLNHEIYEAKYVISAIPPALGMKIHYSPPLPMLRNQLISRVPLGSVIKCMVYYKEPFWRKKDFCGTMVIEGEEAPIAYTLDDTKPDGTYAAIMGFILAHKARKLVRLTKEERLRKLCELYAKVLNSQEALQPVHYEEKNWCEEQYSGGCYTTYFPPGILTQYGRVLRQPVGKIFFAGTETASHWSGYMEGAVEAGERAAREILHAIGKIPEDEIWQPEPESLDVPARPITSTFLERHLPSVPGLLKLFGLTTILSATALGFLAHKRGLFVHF

- Therm solubility [2]: ≥ 34.4 mg/mL
- Papp A→B at 20 min, 50 µM [5]: 10.8 ×10⁻⁶ cm/s
- Stability [12]: Stable
- Papp at 20 min, 50 µM [14]: 35.4 ×10⁻⁶ cm/s
- activity at 50 µM [22]: -1.3%
- inhibition (Mus musculus [23]): Dose-dependent effect
SMILES: C#CCN1CCC(/C=C\c2cccc(F)c2)CC1.Cl
- Drug metabolism [1]: Metabolite not detected
- Activity [3]: Non-Toxic
- Activity (Mus musculus [4]): 1.6%
- viability at 24 h, 50 µM [6]: > 80%
- Activity (Mus musculus [7]): 14.2%
- Activity (Mus musculus [8]): 67.8%
- Activity (Mus musculus [9]): 45.3%
- Activity (Mus musculus [10]): inactive
- Activity (SH-SY5Y [11]): Non-Toxic
- Activity (Mus musculus [13]): Non-Toxic
- Activity (Mus musculus [15]): inactive
- Activity (Mus musculus [16]): Active
- Activity (Mus musculus [17]): Non-Toxic
- fold change (FC) (Mus musculus [18]): 2
- fold change (FC) (Mus musculus [19]): 2.1
- Activity [20]: Non-Toxic
- Activity (Mus musculus [21]): 9.5%
- ED50 (Mus musculus [23]; 0.5 h): 0.43 mg/kg

SMILES: C#CCN1CCC(/C=C/c2ccc(C(F)(F)F)cc2)CC1.Cl
- Activity (SH-SY5Y [24]): 87%
- viability at 24 h, 50 µM [6]: > 80%
- Papp [25]: Impermeable
- fold change (FC) (SH-SY5Y [26]): 0.65
- Activity (SH-SY5Y [11]): Non-Toxic

- Stability [12]: Stable
- activity at 50 µM [35]: -7.7%
SMILES: C#CCN1CCC(CCc2ccc(C(F)(F)F)cc2)CC1.Cl
- Activity [3]: Non-Toxic
- Activity (Mus musculus [27]): Toxic
- Activity (Mus musculus [28]): Toxic
- viability at 24 h, 50 µM [6]: > 80%
- Activity (Mus musculus [7]): 77.2%
- Activity (Mus musculus [29]): 83.4%
- Activity (Mus musculus [30]): 30.5%
- Activity (Mus musculus [31]): 28.3%
- Activity (Mus musculus [32]): 24.3%
- Activity (SH-SY5Y [11]): Non-Toxic
- ED50 (Mus musculus [33]): 1.38 mg/kg
- Activity (Mus musculus [34]): Toxic
- Activity (Mus musculus [17]): Toxic
- Activity [20]: Non-Toxic
